What all share (format): functional, Diaphragm
Assay [1] can be described thus: Antidiabetic activity in rat hemidiaphragm assessed as glucose uptake at 2 mg after 45 mins in presence of insulin. In short, it runs like this:
(§1)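 Isolated rat hemi-diaphragm in Tyrode, test agent at 1 mg or 2 mg with or without insulin; 45 min incubation at 21 °C, shaking at 60 cycles/min. Medium glucose measured by GOD/POD enzymatic method; uptake expressed as mg/dl/45 min. Run in triplicate, mean ± SEM; groups compared by one-way ANOVA with Dunnett's post-test.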

A short description of assay [2]: Antidiabetic activity in rat hemidiaphragm assessed as glucose uptake at 1 mg after 45 mins in presence of insulin. In short, it runs like this: as §1
The nature of assay [3]: Antidiabetic activity in rat hemidiaphragm assessed as glucose uptake at 1 mg after 45 mins in absence of insulin. In short, it runs like this: as §1
Assay [4] can be described thus: Antidiabetic activity in rat hemidiaphragm assessed as glucose uptake at 2 mg after 45 mins in absence of insulin. In short, it runs like this:
as §1

With `O=C(CN1C(=O)S/C(=C\c2ccc(Cl)cc2)C1=O)Nc1ccccc1`, the Activity in assay [1] amounted to 36.66 mg/dL; in assay [2] it was 36.03 mg/dL; in assay [3], 16.83 mg/dL; in assay [4], 16.9 mg/dL.
For `O=C(CN1C(=O)S/C(=C\c2ccccc2Cl)C1=O)Nc1ccccc1`, in that order: 27.16 mg/dL, 26.03 mg/dL, 13.81 mg/dL and 14.03 mg/dL.
Consider `O=C(CN1C(=O)S/C(=C\c2cccc(Cl)c2)C1=O)Nc1ccccc1`, for which the Activity was determined as 40.5 mg/dL in assay [1], 39 mg/dL in assay [2], 17.83 mg/dL in assay [3] and 17.63 mg/dL in assay [4].
For `CCOC(=O)CNC(=O)CN1C(=O)S/C(=C\c2ccc(OC)cc2)C1=O`, in that order: 43.07 mg/dL, 41.5 mg/dL, 18.28 mg/dL and 18.79 mg/dL.
Take `O=C(COc1ccc(/C=C2\SC(=O)NC2=O)cc1)Nc1ccccc1`: the Activity worked out at 42.69 mg/dL in assay [1], 41.16 mg/dL in assay [2], 18.46 mg/dL in assay [3] and 18.5 mg/dL in assay [4].
With `O=C(COc1ccc(/C=C2\SC(=S)NC2=O)cc1)Nc1ccccc1`, the Activity was determined as 35.33 mg/dL in assay [1], 34.66 mg/dL in assay [2], 16.16 mg/dL in assay [3] and 16.33 mg/dL in assay [4].
As to `CCc1cccc(CC)c1NC(=O)COc1ccc(/C=C2\SC(=S)NC2=O)cc1`, the Activity in assay [1] was determined as 28.5 mg/dL; in assay [2], 28.83 mg/dL; in assay [3], 14.5 mg/dL; in assay [4], 15.66 mg/dL.
For `CCc1cccc(CC)c1NC(=O)COc1ccc(/C=C2\SC(=O)NC2=O)cc1`, in that order: 29.8 mg/dL, 29 mg/dL, 15.82 mg/dL and 15 mg/dL.
Consider `COc1ccc(NC(=O)COc2ccc(/C=C3\SC(=O)NC3=O)cc2)cc1`, for which the Activity in assay [1] worked out at 35.66 mg/dL; in assay [2], 34.16 mg/dL; in assay [3], 16.66 mg/dL; in assay [4], 16.83 mg/dL.
Consider `COc1ccc(NC(=O)COc2ccc(/C=C3\SC(=S)NC3=O)cc2)cc1`, for which the Activity in assay [1] is 37.09 mg/dL; in assay [2] it was 35 mg/dL; in assay [3] it was 16.91 mg/dL; in assay [4], 17.01 mg/dL.
Consider `Cc1ccc(NC(=O)COc2ccc(/C=C3\SC(=O)NC3=O)cc2)cc1`, for which the Activity in assay [1] stood at 33.5 mg/dL; in assay [2], 33.83 mg/dL; in assay [3], 16 mg/dL; in assay [4], 16.16 mg/dL.
For `Cc1ccc(NC(=O)COc2ccc(/C=C3\SC(=S)NC3=O)cc2)cc1`, the Activity was 34.16 mg/dL in assay [1], 33.79 mg/dL in assay [2], 15.33 mg/dL in assay [3] and 16.56 mg/dL in assay [4].
As for `COc1ccc(/C=C2\SC(=O)N(CC(=O)Nc3ccccc3)C2=O)cc1`, the Activity was 43.9 mg/dL in assay [1], 42.16 mg/dL in assay [2], 18.71 mg/dL in assay [3] and 19.66 mg/dL in assay [4].
`O=C(CN1C(=O)S/C(=C\c2ccc(Cl)cc2Cl)C1=O)Nc1ccccc1`: the Activity in assay [1] was 42.44 mg/dL; in assay [2], 41.93 mg/dL; in assay [3] it was 18.33 mg/dL; in assay [4], 18.5 mg/dL.
In the case of `O=C(CN1C(=O)S/C(=C\c2ccccc2O)C1=O)Nc1ccccc1`, the Activity was found to be 42.26 mg/dL in assay [1], 41.85 mg/dL in assay [2], 18 mg/dL in assay [3] and 18.33 mg/dL in assay [4].
For `O=C(CN1C(=O)S/C(=C\C=C\c2ccccc2)C1=O)Nc1ccccc1`, in that order: 36.66 mg/dL, 36.16 mg/dL, 15 mg/dL and 16.16 mg/dL.
For the molecule `O=C(CN1C(=O)S/C(=C\c2ccccc2)C1=O)Nc1ccccc1`, the Activity in assay [1] came out at 39 mg/dL; in assay [2], 38.3 mg/dL; in assay [3], 17.72 mg/dL; in assay [4] it was 18 mg/dL.
With `O=C(CN1C(=O)S/C(=C\c2ccco2)C1=O)Nc1ccccc1`, the Activity came to 32.29 mg/dL in assay [1], 32.16 mg/dL in assay [2], 15.66 mg/dL in assay [3] and 15.86 mg/dL in assay [4].
For the molecule `COc1cc(/C=C2\SC(=O)N(CC(=O)Nc3ccccc3)C2=O)ccc1O`, the Activity was 30.83 mg/dL in assay [1], 28.5 mg/dL in assay [2], 15.5 mg/dL in assay [3] and 16.96 mg/dL in assay [4].
For `CN(CCOc1ccc(CC2SC(=O)NC2=O)cc1)c1ccccn1` (stereo not given) [ROSIGLITAZONE], in that order: 50.33 mg/dL, 48.34 mg/dL, 19 mg/dL and 20.36 mg/dL.

(Values after ChEMBL document CHEMBL1687879, “Synthesis, glucose uptake activity and structure-activity relationships of some novel glitazones incorporated with glycine, aromatic and alicyclic amine moieties via two carbon acyl linker” (2011).)
